High-throughput results as filed in PubChem BioAssay.
ATG4B inh: ATG4B (human) cysteine protease inhibition; Q9Y4P1; ATG4B cleavage of LC3-PLA2, NBD-HPC fluorescence, 1 h; inhibition, % at 8.33 µM; hit rate 0.51% among 340,000; AID 504462; in the data active = inhibition above about 40%
Target sequence (Q9Y4P1 whole entry, looked up): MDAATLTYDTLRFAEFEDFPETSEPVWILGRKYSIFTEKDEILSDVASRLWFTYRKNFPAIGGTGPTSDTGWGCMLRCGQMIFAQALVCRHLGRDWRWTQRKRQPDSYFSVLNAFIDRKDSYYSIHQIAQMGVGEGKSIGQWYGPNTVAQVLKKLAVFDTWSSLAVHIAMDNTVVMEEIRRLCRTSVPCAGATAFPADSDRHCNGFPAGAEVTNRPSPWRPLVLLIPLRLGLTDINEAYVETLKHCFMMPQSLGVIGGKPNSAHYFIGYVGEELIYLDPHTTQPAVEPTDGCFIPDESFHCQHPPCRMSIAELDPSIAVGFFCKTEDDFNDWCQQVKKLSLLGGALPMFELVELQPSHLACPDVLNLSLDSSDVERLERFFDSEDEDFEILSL
rCAG binder-1: binds r(CAG) RNA repeats. AID 651821. inhibition, % at 3 µM. hit rate 1.3% among 370,000. r(CAG) RNA repeat, TO-PRO-1 dye displacement fluorescence;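 active = inhibition above the plate cutoff, the mean of all test compounds on that plate plus 3 SD, cut at about 35% in these data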;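 note: higher means more dye released from RNA so lower well fluorescence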
LEDGF integ inh: blocks HIV-1 LEDGF/p75-dependent DNA integration; TR-FRET IN-LEDGF/p75 DNA integration, Eu/Cy5; inhibition, % at 3.7 µM; hit rate 0.64% among 370,000; AID 743269;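 active = inhibition above the screen-wide mean plus 3 SD, cut at about 13% in these data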;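 note: signal is the Cy5 over europium emission ratio at 671 and 618 nm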
CSN inh: CSN deneddylation inhibition. Q92905. Purified CSN, SCF-Nedd8-OG deneddylation, fluorescence polarization. inhibition, % at 12.5 µM. hit rate 0.38% among 360,000. AID 651999;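 active = pattern-corrected inhibition above about 35%, with an unprinted fluorescence ratio check between 0.5 and 1.5, limit read from the data, passing the limit was not always enough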
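Assay system: HEK293T-derived human Csn5 enzyme; quantity: 0.24 nM enzyme; medium: Tris/NaCl/DTT buffer, pH 7.5; also added: substrate SCFSkp2-Nedd8OG, 10 nM; doses: 12.5 µM compound; schedule: 90 min reaction at room temperature; signal: FP; read-out: % inhibition of substrate cleavage by Csn5; benchmarks: substrate-only high control, full reaction low control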
UHRF1 MBD2 ctr: UHRF1 methyl-DNA binding inhibition. hit rate 0.75% among 370,000. UHRF1 binding to methylated oligo, TR-FRET. inhibition, % at 4.4 µM; in the data active = inhibition above about 21%;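 note: UHRF1 SRA domain binding a hemimethylated CpG hairpin DNA probe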
MBD2 inh: blocks human MBD2 binding to methylated DNA; Q9UBB5; TR-FRET, MBD2 binding to methylated oligonucleotide; inhibition, % at 4.4 µM; hit rate 0.31% among 370,000; in the data active = inhibition above about 13%
rCAG binder conf: r(CAG) RNA repeat binding, confirmation | shares compounds with rCAG binder-1 | TO-PRO-1 dye displacement fluorescence | inhibition, % at 3 µM | hit rate 70% among 4,300;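 active = inhibition above a per-plate cutoff, the mean inhibition of sample wells plus 3 SD, cut at about 35% in these data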;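 note: loss of TO-PRO-1 fluorescence as compound displaces dye from 1x1 AA loop RNA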
dCAG dye counter: counter-screen for rCAG RNA binders: DNA CAG dye complex inhibitors. shares compounds with rCAG binder-1. d(CAG) DNA oligo TO-PRO-1 dye displacement, fluorescence. inhibition, % at 3 µM. hit rate 94% among 4,300;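 active = inhibition above its plate's cutoff, the mean test-well inhibition plus 3 SD, cut at about 4.8% in these data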;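 note: hits displace the dye from DNA and so lower well fluorescence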
DNA CAG DR: counter-screen for rCAG binders: inhibitors of DNA CAG TO-PRO-1 complex. shares compounds with rCAG binder-1. DNA CAG/GTC duplex TO-PRO-1 dye displacement fluorescence. IC50, µM. hit rate 20% among 250; in the data active = IC50 below about 10 µM
dCAG TOPRO ctr: counter-screen for rCAG binders: DNA CAG TO-PRO-1 complex inhibitors, late stage; IC50, µM; hit rate 80% among 30; shares compounds with rCAG binder-1; AID 720649; d(CAG) DNA duplex TO-PRO-1 dye displacement, fluorescence
rCAG binder-2: molecules binding r(CAG) RNA repeats, late stage dose response; hit rate 100% among 30; AID 720651; shares compounds with rCAG binder-1; r(CAG) RNA TO-PRO-1 dye displacement, fluorescence; IC50, µM
Of the large screens only hits and unclear results are named; the others gave an inactive call (follow-up assays come after a bar, where shown). Compounds with a hit are over-represented: about 3.1% of the library has one in this group of screens. Unless noted, the rule behind the calls is not given here.

CCOc1ccccc1NC(=O)CCN1CCN(S(=O)(=O)c2ccc(Br)cc2)CC1	rCAG binder-1 36.0 | rCAG binder conf inactive | dCAG dye counter inactive
O=[N+]([O-])c1ccc2nc(CNc3nc(N4CCOCC4)nc4c3ncn4-c3ccsc3)[nH]c2c1	none (no result: ATG4B inh, rCAG binder-1, CSN inh)
O=C(Nc1ccccc1Cl)c1cccs1	none
CC(C)=CCCC1(C)C=Cc2c(c(C)cc3c2[nH]c2cc(O)ccc23)O1 (stereo unspecified)	rCAG binder-1 51 | rCAG binder conf inactive | dCAG dye counter 15
COc1ccc(NC(=O)CSc2ncnc3sc(C)cc23)cc1	none
CCOC(=O)c1sc(NC(=O)CSc2n[nH]c(-c3ccncc3)n2)c(C#N)c1C	none
O=C(c1cc(Br)c(Br)s1)N1CCOCC1	none
COc1cc(C(c2c(C(=O)O)[nH]c3ccccc23)c2c(C(=O)O)[nH]c3ccccc23)ccc1OCc1ccccc1	rCAG binder-1 94 | rCAG binder conf 90 | dCAG dye counter 68
NC(c1ccccc1)c1csc(NC(=O)Nc2ccc(OC(F)(F)F)cc2)n1 (stereo unspecified)	rCAG binder-1 41 (no result: ATG4B inh) | rCAG binder conf 35 | dCAG dye counter 13
COc1ccc(-c2cc(NC(=O)Cc3c[nH]c4ccccc34)ccc2Nc2cccnc2)c(OC)c1	none (no result: ATG4B inh, CSN inh)
COc1ccc2nc3c(nc2c1)CCCC3	none
CC(C)CC1Nc2ncnc(N3CCOCC3)c2N(Cc2ccccc2)C1=O (stereo unspecified)	none
Cc1cc(C)cc(C(=O)OCCN2CCN(C3CN(Cc4cn(Cc5ccc([N+](=O)[O-])cc5)nn4)S(=O)(=O)C3)CC2)c1 (stereo unspecified)	none (no result: ATG4B inh, CSN inh)
O=Nc1c(-c2c(O)[nH]c3cc(Br)ccc23)[nH]c2ccccc12	rCAG binder-1 59 | rCAG binder conf 54 | dCAG dye counter 36
O=C(C1=NN[C@@H]2C(=O)N(c3ccccc3C(F)(F)F)C(=O)[C@H]12)C(c1ccccc1)c1ccccc1	none
CC(c1ccccc1)N1C(=O)c2ccc(C(=O)NCc3cccnc3)cc2C1=O (stereo unspecified)	none
O=C(OCc1cn(Cc2c(F)cccc2F)nn1)N1CCOCC1	none (no result: ATG4B inh, CSN inh)
CC(C)n1c(CNC(=O)c2ccccc2F)nnc1SCC(=O)NC1CCCCC1	rCAG binder-1 46 | rCAG binder conf inactive | dCAG dye counter 18
O=C(Nc1ccccc1N1CCOCC1)c1ccccc1NS(=O)(=O)c1ccc(F)c(F)c1	rCAG binder-1 37.7 | rCAG binder conf inactive | dCAG dye counter 7.2
CCOC(=O)N1CCC(Nc2nc3ccccc3nc2NS(=O)(=O)c2ccc(Cl)cc2)CC1	none
C/C(=N\Nc1nc2ccccc2s1)c1ccc(Br)s1	rCAG binder-1 35 | rCAG binder conf inactive | dCAG dye counter 8.7
COc1ccccc1OCC(=O)Nc1nnc(-c2ccco2)s1	rCAG binder-1 57.9 | rCAG binder conf inactive | dCAG dye counter inactive
Cc1ccc(-c2ccc(/C=N/NC(=S)Nc3ccccc3)o2)cc1[N+](=O)[O-]	rCAG binder-1 43 | rCAG binder conf inactive | dCAG dye counter 16
CSc1nc(-c2cccs2)c(C#N)c(=O)[nH]1	none
